# Measurements taken from ChEMBL document CHEMBL4007456, “Heterocyclyl Tetracyclines. 1. 7-Trifluoromethyl-8-Pyrrolidinyltetracyclines: Potent, Broad Spectrum Antibacterial Agents with Enhanced Activity against Pseudomonas aeruginosa” (2017).
# Legend:
# Format in all cases: functional
# Acinetobacter baumannii = assay: Antibacterial activity against gram-negative Acinetobacter baumannii AB250 by CLSI method
# Summary of the method: (§1)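 Broth microdilution MIC per CLSI in cation-adjusted Mueller Hinton broth, prepared fresh and held at 4 °C. Defibrinated horse blood added where appropriate. Compounds serially diluted in sterile deionized water. Strains from ATCC unless otherwise noted. Runs accepted when comparator antibiotics fell within QC ranges for ATCC quality control strains.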
# [1] = tested on: Stenotrophomonas maltophilia; assay: Antibacterial activity against gram-negative Stenotrophomonas maltophilia SM256 by CLSI method; summary of the method: as §1
# Burkholderia cenocepacia = assay: Antibacterial activity against gram-negative Burkholderia cenocepacia BC240 by CLSI method
# Summary of the method: (§2)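 Defibrinated horse blood added where appropriate. Compounds serially diluted in sterile deionized water. Strains from ATCC unless otherwise noted. Runs accepted when comparator antibiotics fell within QC ranges for ATCC quality control strains.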
# Enterococcus faecalis [2] = assay: Antibacterial activity against gram-positive Enterococcus faecalis EFs327 harboring tet(M) by CLSI method
# Summary of the method: (§3)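 CLSI broth microdilution MIC in fresh cation-adjusted Mueller Hinton broth, supplemented with defibrinated horse blood where appropriate. Compounds serially diluted in sterile deionized water. Runs accepted when comparator antibiotics against ATCC quality-control strains fell within recommended ranges.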
# Enterococcus faecium = assay: Antibacterial activity against gram-positive Enterococcus faecium EFm404 harboring tet(M) by CLSI method; summary of the method: as §3
# Klebsiella pneumoniae [3] = assay: Antibacterial activity against gram-negative Klebsiella pneumoniae KP457 harboring blacTX-M-15 extended spectrum beta-lactamase gene by CLSI method; summary of the method: as §3
# Proteus mirabilis [4] = assay: Antibacterial activity against gram-negative Proteus mirabilis PM385 by CLSI method; summary of the method: as §1
# Pseudomonas aeruginosa [5] = assay: Antibacterial activity against gram-negative Pseudomonas aeruginosa PA555 by CLSI method; summary of the method: as §1
# Enterobacter cloacae = assay: Antibacterial activity against gram-negative Enterobacter cloacae EC1603 harboring tet(A) by CLSI method; summary of the method: as §3
# Staphylococcus aureus [6] = assay: Antibacterial activity against gram-positive Staphylococcus aureus SA101 by CLSI method; summary of the method: as §1
# Staphylococcus aureus [7] = assay: Antibacterial activity against gram-positive Staphylococcus aureus SA161 harboring tet(M) by CLSI method; summary of the method: as §3
# Staphylococcus aureus [8] = assay: Antibacterial activity against gram-positive Staphylococcus aureus SA158 harboring tet(K) by CLSI method; summary of the method: as §3
# Streptococcus pneumoniae [9] = assay: Antibacterial activity against gram-positive Streptococcus pneumoniae SP160 harboring tet(M) by CLSI method; summary of the method: as §3
# Escherichia coli [10] = assay: Antibacterial activity against gram-negative Escherichia coli EC107 by CLSI method; summary of the method: as §1
# Escherichia coli [11] = assay: Antibacterial activity against gram-negative Escherichia coli EC155 harboring tet(A) by CLSI method; summary of the method: as §3
# Klebsiella pneumoniae [12] = assay: Antibacterial activity against gram-negative Klebsiella pneumoniae KP153 harboring tet(A) by CLSI method; summary of the method: as §3
# Proteus mirabilis [13] = assay: Antibacterial activity against gram-negative Proteus mirabilis PM122 by CLSI method; summary of the method: as §2
# Pseudomonas aeruginosa [14] = assay: Antibacterial activity against gram-negative Pseudomonas aeruginosa PA169 by CLSI method; summary of the method: as §2
# Enterococcus faecalis [15] = assay: Antibacterial activity against gram-positive Enterococcus faecalis EF159 harboring tet(M) by CLSI method; summary of the method: as §3
# Streptococcus pneumoniae [16] = assay: Antibacterial activity against gram-positive Streptococcus pneumoniae SP193 by CLSI method; summary of the method: as §1
SMILES,MIC (Acinetobacter baumannii) [µg/mL],MIC [1] [µg/mL],MIC (Burkholderia cenocepacia) [µg/mL],MIC (Enterococcus faecalis [2]) [µg/mL],MIC (Enterococcus faecium) [µg/mL],MIC (Klebsiella pneumoniae [3]) [µg/mL],MIC (Proteus mirabilis [4]) [µg/mL],MIC (Pseudomonas aeruginosa [5]) [µg/mL],MIC (Enterobacter cloacae) [µg/mL],MIC (Staphylococcus aureus [6]) [µg/mL],MIC (Staphylococcus aureus [7]) [µg/mL],MIC (Staphylococcus aureus [8]) [µg/mL],MIC (Streptococcus pneumoniae [9]) [µg/mL],MIC (Escherichia coli [10]) [µg/mL],MIC (Escherichia coli [11]) [µg/mL],MIC (Klebsiella pneumoniae [12]) [µg/mL],MIC (Proteus mirabilis [13]) [µg/mL],MIC (Pseudomonas aeruginosa [14]) [µg/mL],MIC (Enterococcus faecalis [15]) [µg/mL],MIC (Streptococcus pneumoniae [16]) [µg/mL]
CCCN1CCC[C@H]1c1cc(O)c2c(c1C(F)(F)F)C[C@H]1C[C@H]3[C@H](N(C)C)C(O)=C(C(N)=O)C(=O)[C@@]3(O)C(O)=C1C2=O,4,4,16,1,1,16,8,> 32,32,0.25,1,0.125,≤ 0.0156,1,2,,,,,
CN(C)[C@@H]1C(O)=C(C(N)=O)C(=O)[C@@]2(O)C(O)=C3C(=O)c4c(O)cc([C@H]5CCCN5)c(C(F)(F)F)c4C[C@H]3C[C@@H]12,2,1,8,16,4,0.125,0.5,8,8,0.125,16,0.0312,1,≤ 0.0156,2,,,,,
CN(C)[C@@H]1C(O)=C(C(N)=O)C(=O)[C@@]2(O)C(O)=C3C(=O)c4c(O)cc(-c5ccncc5)c(Cl)c4C[C@H]3C[C@@H]12,2,2,8,,,,,,,0.125,0.5,0.125,4,2,> 32,> 32,16,> 32,0.5,0.25
COc1c(C2CCCN2)cc(O)c2c1C[C@H]1C[C@H]3[C@H](N(C)C)C(O)=C(C(N)=O)C(=O)[C@@]3(O)C(O)=C1C2=O (some centres undefined),> 32,> 32,> 32,32,16,2,4,32,> 32,8,> 32,2,4,2,> 32,,,,,
CC(C)N1CCC[C@H]1c1cc(O)c2c(c1C(F)(F)F)C[C@H]1C[C@H]3[C@H](N(C)C)C(O)=C(C(N)=O)C(=O)[C@@]3(O)C(O)=C1C2=O,2,4,16,0.5,0.25,8,4,32,16,0.125,2,0.0625,≤ 0.0156,0.125,1,,,,,
CC1CCC(c2cc(O)c3c(c2C(F)(F)F)C[C@H]2C[C@H]4[C@H](N(C)C)C(O)=C(C(N)=O)C(=O)[C@@]4(O)C(O)=C2C3=O)N1C (some centres undefined),2,2,8,2,1,8,4,> 32,16,0.5,1,0.125,0.0312,0.5,2,,,,,
CC(C)CN1CCC[C@H]1c1cc(O)c2c(c1C(F)(F)F)C[C@H]1C[C@H]3[C@H](N(C)C)C(O)=C(C(N)=O)C(=O)[C@@]3(O)C(O)=C1C2=O,> 32,> 32,> 32,1,1,> 32,> 32,> 32,> 32,2,2,1,0.5,4,> 32,,,,,
CN(C)[C@@H]1C(O)=C(C(N)=O)C(=O)[C@@]2(O)C(O)=C3C(=O)c4c(O)cc([C@@H]5CCCN5)c(F)c4C[C@H]3C[C@@H]12,32,8,> 32,32,4,0.5,0.25,8,32,0.5,> 32,0.125,1,0.125,16,,,,,
CN(C)[C@@H]1C(O)=C(C(N)=O)C(=O)[C@@]2(O)C(O)=C3C(=O)c4c(O)cc([C@@H]5CCCN5CC5CC5)c(C(F)(F)F)c4C[C@H]3C[C@@H]12,4,4,16,1,1,16,8,> 32,32,0.5,1,0.125,0.0312,1,2,,,,,
CC1CCNC1c1cc(O)c2c(c1C(F)(F)F)C[C@H]1C[C@H]3[C@H](N(C)C)C(O)=C(C(N)=O)C(=O)[C@@]3(O)C(O)=C1C2=O (some centres undefined),1,0.5,4,1,0.5,1,2,8,2,0.125,8,≤ 0.0156,≤ 0.0156,≤ 0.0156,2,,,,,
CC1CCC(c2cc(O)c3c(c2C(F)(F)F)C[C@H]2C[C@H]4[C@H](N(C)C)C(O)=C(C(N)=O)C(=O)[C@@]4(O)C(O)=C2C3=O)N1 (some centres undefined),0.5,0.25,4,1,0.25,0.25,0.5,8,8,0.125,1,≤ 0.0156,≤ 0.0156,≤ 0.0156,0.5,,,,,
CN(C)[C@@H]1C(O)=C(C(N)=O)C(=O)[C@@]2(O)C(O)=C3C(=O)c4c(O)cc([C@@H]5CCCN5)cc4C[C@H]3C[C@@H]12,> 32,32,> 32,> 32,16,0.5,0.25,16,4,4,> 32,0.5,8,0.25,4,,,,,
CCN1CCC[C@H]1c1cc(O)c2c(c1C(F)(F)F)C[C@H]1C[C@H]3[C@H](N(C)C)C(O)=C(C(N)=O)C(=O)[C@@]3(O)C(O)=C1C2=O,1,1,8,0.5,0.125,4,4,32,4,0.0312,1,≤ 0.0156,≤ 0.0156,≤ 0.0156,0.5,,,,,
CN(C)c1c(C2CCCN2)cc(O)c2c1C[C@H]1C[C@H]3[C@H](N(C)C)C(O)=C(C(N)=O)C(=O)[C@@]3(O)C(O)=C1C2=O (some centres undefined),> 32,32,> 32,,,,,,,2,32,1,2,2,32,,,,,
CN(C)[C@@H]1C(O)=C(C(N)=O)C(=O)[C@@]2(O)C(O)=C3C(=O)c4c(O)cc(C5CCCN5)c(OC(F)(F)F)c4C[C@H]3C[C@@H]12 (some centres undefined),2,2,8,1,0.125,0.25,1,8,16,0.125,2,≤ 0.0156,≤ 0.0156,≤ 0.0156,8,,,,,
CN(C)[C@@H]1C(O)=C(C(N)=O)C(=O)[C@@]2(O)C(O)=C3C(=O)c4c(O)cc([C@@H]5CCCN5C)c(C(F)(F)F)c4C[C@H]3C[C@@H]12,0.25,0.125,4,,,2,,8,,0.125,2,≤ 0.0156,≤ 0.0156,0.0312,0.5,,,,,
CC1CCN(C)C1c1cc(O)c2c(c1C(F)(F)F)C[C@H]1C[C@H]3[C@H](N(C)C)C(O)=C(C(N)=O)C(=O)[C@@]3(O)C(O)=C1C2=O (some centres undefined),8,1,16,4,2,4,8,32,2,0.5,4,0.0312,≤ 0.0156,0.0625,2,,,,,
